Runt-SMMHC FRET – Runt domain-CBFb-SMMHC interaction inhibition | Cerulean-Runt/Venus-CBFb-SMMHC FRET ratio 530/480, 1 h | 0.74% of 220,000 active | inhibition, % at 20 µM | AID 1434;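 active = mean inhibition across duplicate retests at 20 µM reaching about 50%, limit read from the data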;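 note: inhibitors lower the FRET ratio by blocking Runt binding to CBFb-SMMHC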
Target sequence (Q01196 whole entry, looked up, the tested form may be a part): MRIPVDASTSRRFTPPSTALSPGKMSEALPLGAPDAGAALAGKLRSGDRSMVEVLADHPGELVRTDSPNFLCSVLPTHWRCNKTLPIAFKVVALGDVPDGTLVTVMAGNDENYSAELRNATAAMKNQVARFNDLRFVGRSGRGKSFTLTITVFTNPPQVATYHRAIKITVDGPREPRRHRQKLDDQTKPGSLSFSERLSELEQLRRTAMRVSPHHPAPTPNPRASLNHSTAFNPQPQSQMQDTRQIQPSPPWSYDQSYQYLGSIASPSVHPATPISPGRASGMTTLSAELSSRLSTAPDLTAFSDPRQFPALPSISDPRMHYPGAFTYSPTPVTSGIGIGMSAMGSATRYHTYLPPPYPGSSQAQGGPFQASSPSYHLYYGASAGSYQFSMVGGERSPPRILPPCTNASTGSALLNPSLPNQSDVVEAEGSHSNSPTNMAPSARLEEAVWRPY
Target sequence (Q13951 whole entry, looked up, the tested form may be a part): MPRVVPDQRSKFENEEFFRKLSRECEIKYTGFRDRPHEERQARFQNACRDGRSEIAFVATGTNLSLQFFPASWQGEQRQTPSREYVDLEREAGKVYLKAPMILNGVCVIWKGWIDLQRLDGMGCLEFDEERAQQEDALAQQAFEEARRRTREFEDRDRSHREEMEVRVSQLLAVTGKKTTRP
Runt-CBFb FRET – inhibitors of human RUNX1 Runt domain binding to CBFb. Q01196+Q13951. Cerulean-Runt/Venus-CBFb FRET ratio 530/480, 1 h. inhibition, % at 20 µM. 0.46% of 220,000 active. AID 1496;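 active = inhibition over about 50% at 20 µM in the single-dose screen, limit read from the data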
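Assay system: Cerulean-Runt domain / Medium: Tris 50 mM pH 7.5, KCl, K2SO4, 0.01% BSA / Timing: protein complex preformed 1 h, compound exposure 1 h, room temperature, dark / Measured by: FRET, excitation 422 nm, emission at 530 and 480 nm / Evaluation: loss of energy transfer signal / Control set: 5 µM unlabeled CBFb as full-inhibition high control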
RanGTP-Imp inh – disruptors of Ran-importin-beta complex formation – biochemical, FRET, CFP-Ran, YFP-importin-beta, homogeneous, primary screen | inhibition, % (no concentration beside the values) | AID 2216 | cell-free CFP-Ran/YFP-importin-beta FRET ratio | 1.1% of 300,000 active;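 active = more than half of the replicate wells show a fall in the fluorescence ratio signal beyond about 16%, limit read from the data, passing the limit was not always enough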
Hck Nef HTS – human Hck-Nef kinase inhibition | P08631 | Recombinant Hck-YEEI plus Nef, Z-Lyte FRET kinase assay | inhibition, % at 20 µM | 0.68% of 220,000 active;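 active = Hck-Nef kinase inhibition above about 50%, limit read from the data; inactive = inhibition below that limit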
TNF necrop inh – blocks TNF-alpha induced death of Jurkat FADD-/- cells; Jurkat FADD-/- TNF necroptosis rescue, ATP luminescence, 24 h; 0 = TNF only, 100 = no-TNF cells; activation (protection from cell death), % at 10 µM; 0.068% of 220,000 active;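 active = activation, meaning protection from cell death, of at least 50% relative to plate controls; inactive = activation below 50%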;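 note: necroptosis triggered by 40 ng/mL TNF-alpha added together with compound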
L929 necroptosis – L929 zVAD cell death inhibition; viability rescue, % at 10 µM; 0.38% of 220,000 active; AID 1377; L929 zVAD necroptosis rescue, ATP luminescence, 24 h; with zVAD 60 µM;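 active = activation, scaled between plate controls, above about 75%, limit read from the data; inactive = activation under that limit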
Of the large screens only hits and unclear results are named; the others gave an inactive call. Shown are actives, neighbours in structure and some others; about 2.1% of the full set was active somewhere.

Cc1oc(-c2ccccc2F)nc1CS(=O)(=O)CC(=O)NCc1ccccc1Cl	none (no result: Runt-SMMHC FRET, Runt-CBFb FRET, Hck Nef HTS, TNF necrop inh, L929 necroptosis)
CCc1cc(=O)oc2c(CN3CCCC3)c(O)c(Cl)cc12	Runt-SMMHC FRET 145.7, Runt-CBFb FRET 99.1, RanGTP-Imp inh inconclusive, Hck Nef HTS 102.3
Cc1ccc(S(=O)(=O)c2c(N)n(CCCO)c3nc4ccccc4nc23)cc1	Hck Nef HTS 81
COC(=O)Cc1c(C)c2ccc(O)c(CN3CCCC(C)C3)c2oc1=O (stereo unspecified)	Runt-SMMHC FRET 112, Runt-CBFb FRET 98, RanGTP-Imp inh 22, Hck Nef HTS 75
O=c1ccc2cc3c4c(c2o1)CCCN4CCC3	RanGTP-Imp inh 92.0
CC1(C)Cc2nc(Cl)c(C#N)cc2CO1	none
O=C(C1COc2ccccc2O1)N1CCc2ccccc21 (stereo unspecified)	TNF necrop inh 89.2
Cc1ccc(S(=O)(=O)c2c(N)n(NC(=O)c3ccccc3C)c3nc4ccccc4nc23)cc1	none
CC(Oc1ccc(Cl)cc1Cl)C(=O)NCCCn1ccnc1 (stereo unspecified)	Runt-SMMHC FRET 80.9
N#CCc1cnc2ccccc2n1	RanGTP-Imp inh 28.6
Cc1ccc(/C=C2/NC(=O)N(Cc3ccc(Br)cc3)C2=O)o1	none
CCn1c(C)nc2cc(C(=O)n3cc(C(=O)c4ccccc4O)cn3)ccc21	Hck Nef HTS 88.9 (no result: RanGTP-Imp inh)
c1ccc(CSc2nnc(Cc3ccccc3)o2)cc1	none
NC(=O)Nc1ccc(C(=O)OCC(=O)Nc2cccc(S(=O)(=O)NC3=NCCCCC3)c2)cc1	RanGTP-Imp inh inconclusive
O=C(NCC1CCCO1)c1ccccc1 (stereo unspecified)	none
O=C1CCC(c2ccccc2)N1C(=O)c1cccnc1 (stereo unspecified)	RanGTP-Imp inh 33.8
C=CCn1c(N)c(C(=O)Nc2cccc(C)c2)c2nc3ccccc3nc21	RanGTP-Imp inh 22.4
CCOc1ccc(S(=O)(=O)NN2Cc3ccccc3C2=N)cc1	none
COc1cc(SSc2cc(OC)cc([N+](=O)[O-])c2N)c(N)c([N+](=O)[O-])c1	Runt-SMMHC FRET 63.8
Cc1nnsc1C(=O)NNC(=O)c1cccc2ccccc12	none
Cc1cccc(NC(=O)c2cc(NC(=O)c3ccco3)ccc2Cl)n1	none (no result: RanGTP-Imp inh)
CCn1c(SCC(=O)NCC2CCCO2)nnc1-c1ccc(Cl)cc1 (stereo unspecified)	RanGTP-Imp inh 25.7
c1ccc(C(c2c[nH]c3ccccc23)c2c[nH]c3ccccc23)nc1	RanGTP-Imp inh 52.4
CCC/C=N/NC(=O)c1ccc(F)cc1	none
CN1CCc2c(sc3c2C(=O)NC(/C=C\c2ccccc2)N3)C1 (stereo unspecified)	Runt-SMMHC FRET 70.0, Runt-CBFb FRET 118.5, RanGTP-Imp inh 120.9
CCC(=O)Nc1c(S(=O)(=O)c2ccccc2)c2nc3ccccc3nc2n1C(C)c1ccccc1 (stereo unspecified)	Runt-SMMHC FRET 76, Hck Nef HTS 75
COc1cc(OC)nc(-n2ncc(Br)c(Br)c2=O)n1	none (no result: RanGTP-Imp inh)
CCOC(=O)c1cc2c(=O)n3cccc(C)c3nc2n(Cc2cccnc2)c1=N	none (no result: Runt-SMMHC FRET, Runt-CBFb FRET, RanGTP-Imp inh)
CCn1c(=N)c(C(=O)NC)cc2c(=O)n3cccc(C)c3nc21	Runt-SMMHC FRET 58.1 (no result: RanGTP-Imp inh, Hck Nef HTS, TNF necrop inh, L929 necroptosis)
Cc1cc(C)cc(NC(=O)COc2coc(CN3CCc4ccccc4C3)cc2=O)c1	none (no result: Runt-SMMHC FRET, Runt-CBFb FRET, Hck Nef HTS, TNF necrop inh, L929 necroptosis)
Cc1cc2c(C)cc(=O)oc2c2c1NCCC2	Runt-SMMHC FRET 60.5, Hck Nef HTS 97.5
COc1ccc(/C=N/N2C(C)CCCC2C)cc1OC (stereo unspecified)	none (no result: Runt-SMMHC FRET, Runt-CBFb FRET, Hck Nef HTS, TNF necrop inh, L929 necroptosis)
CCCCCn1c(NC(=O)c2ccco2)c(S(=O)(=O)c2ccc(C)cc2)c2nc3ccccc3nc21	Runt-SMMHC FRET 147, RanGTP-Imp inh 80, Hck Nef HTS 56
N#Cc1c(N2CCSCC2)nsc1-c1ccccc1Cl	none (no result: Runt-SMMHC FRET, Runt-CBFb FRET, Hck Nef HTS, TNF necrop inh, L929 necroptosis)
Cc1cc(C)c2c(N)c(C(=O)N/N=C/c3ccccc3)sc2n1	none
COc1ccc(-n2cnnc2SCC(=O)Nc2cc(C)on2)cc1	none
Cc1cc(=O)oc2c(CN3CC(C)OC(C)C3)c(O)c(Cl)cc12 (stereo unspecified)	Runt-SMMHC FRET 135.9, Runt-CBFb FRET 108.2, RanGTP-Imp inh 33.6, Hck Nef HTS active
c1ccc(CSc2nnc(Cc3ccccn3)o2)cc1	RanGTP-Imp inh 22.4
O=S(=O)(Nc1cc(C(F)(F)F)ccc1N1CCOCC1)c1ccc2ccccc2c1	none

Screens: PubChem, several laboratories
